Data as given in ChEMBL document CHEMBL4325822, “Discovery of a tetrazolyl β-carboline with in vitro and in vivo osteoprotective activity under estrogen-deficient conditions” (Medchemcomm, 2018).
Calls of active or inactive are those of the source. No cut-off for these calls is given here.

Assays:
[1] = Toxicity in Sprague-Dawley rat model of OVX-induced bone loss assessed as luminal epithelial height at 1 mg/kg, po via gavage for 12 weeks (reference value: 27.29 +/- 0.96 umeter); format: organism-based; conditions: in vivo, 2016 h
[2] = Antioxidant activity assessed as DPPH radical scavenging activity after 30 mins by spectrophotometric method; format: functional
Method in brief: (§1)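 The compound was serially diluted from 1000 to 1.95 µg·ml⁻¹ and mixed 1:1 with DPPH in methanol. After 30 min at room temperature, absorbance was read at 517 nm. Scavenging (%) = [(Abc − Abs)/Abc] × 100, where Abc is DPPH without compound.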

Calvarial osteoblast [3] = assay: Increase in Runx2 protein expression in Sprague-Dawley rat calvarial osteoblasts at 100 pM after 48 hrs by Western blot analysis; format: functional, cell-based
Method in brief: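 Rat calvarial osteoblasts (pooled 1–2-day pups, collagenase/dispase digests) at 60–70% confluence treated 48 h. Whole-cell lysates immunoblotted with primary antibody overnight at 4 °C, then HRP secondary, with ECL detection. Densitometry gives fold change normalized to β-actin versus untreated cells. Mean ± SEM of three independent experiments.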

Rattus norvegicus [4] = assay: Antiosteoporotic activity in Sprague-Dawley rat model of OVX-induced bone loss assessed as mineral apposition rate at 5 mg/kg, po via gavage for 12 weeks by microcomputed tomographic analysis (reference value: 0.169 +/- 0.004 umeter/day); format: functional
Method in brief: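 Female Sprague-Dawley rats, 10-12 weeks old, ten per group, were ovariectomized and left 12 weeks for osteopenia. They were then dosed once daily by oral gavage for 12 weeks in 1% gum acacia vehicle. The estradiol arm received 100 µg·kg⁻¹ subcutaneously five days a week. Tetracycline and calcein were given intraperitoneally at 20 mg·kg⁻¹ each. Femur cross-sections (50 µm) were imaged by fluorescence microscopy for MAR and BFR.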

[5] = Induction of osteoblast differentiation in Sprague-Dawley rat calvarial osteoblasts assessed as alkaline phosphatase activity at 100 pM after 48 hrs using PNPP as substrate by spectrophotometric method relative to control; format: functional
Method in brief: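 Calvarial osteoblasts at 2 × 10³ cells/well. Treated 48 h with varied concentrations in differentiation medium (5% charcoal-treated FBS, 10 mM β-glycerophosphate, 50 µg·mL⁻¹ ascorbic acid). Total ALP read with PNPP substrate at 405 nm. Cell-free wells check for compound interference with substrate or absorbance.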

Calvarial osteoblast [6] = assay: Osteogenic activity in Sprague-Dawley rat calvarial osteoblasts assessed as mineralized nodule formation at 100 pM after 21 days by alizarin red-S staining based colorimetric method; format: functional
Method in brief: (§2)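 Osteoblasts at 10,000–15,000 cells/cm² in duplicate plates, 21 days in differentiation medium, medium changed every 48 h. Cells fixed in 4% PFA, stained with alizarin red-S (40 mM, pH 4.5, 30 min) and photographed. Stain extracted with 10% acetic acid, pH brought to 4.5 with ammonium hydroxide, read at 405 nm, normalized to cell number.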

Calvarial osteoblast [7] = assay: Cytotoxicity against Sprague-Dawley rat calvarial osteoblasts assessed as reduction in cell viability at 0.000001 to 1 uM after 48 hrs by MTT assay; format: cell-based
Method in brief: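 Osteoblasts came from pooled calvaria of 1-2-day-old Sprague-Dawley pups, isolated by sequential dispase/collagenase digestion. Cells were exposed to compound at 1 pM to 1 µM for 48 h, and viability was measured by MTT.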

Rattus norvegicus [8] = assay: Upregulation of OCN mRNA expression in femur bone of Sprague-Dawley rat model of OVX-induced bone loss at 1 to 5 mg/kg, po via gavage for 12 weeks by qPCR analysis; format: functional, organism-based
Method in brief: (§3)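 Ovariectomized female SD rats, osteopenic after 12 weeks, dosed orally once daily for 12 weeks (1.0 or 5.0 mg·kg⁻¹·day⁻¹, 1% gum acacia vehicle); sham and OVX vehicle groups included. Femurs collected at sacrifice for qRT-PCR, analysed by the ΔΔCT method.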

[9] = Toxicity in Sprague-Dawley rat model of OVX-induced bone loss assessed as total uterine area at 5 mg/kg, po via gavage for 12 weeks (reference value: 0.11 +/- 0.003 mm2); format: organism-based; conditions: in vivo, 2016 h
[10] = Antioxidant activity assessed as DPPH radical scavenging activity at 250 ug/ml after 30 mins by spectrophotometric method relative to control; format: functional; method in brief: as §1
Rattus norvegicus [11] = assay: Upregulation of Runx2 mRNA expression in femur bone of Sprague-Dawley rat model of OVX-induced bone loss at 1 to 5 mg/kg, po via gavage for 12 weeks by qPCR analysis; format: functional, organism-based; method in brief: as §3
Calvarial osteoblast [12] = assay: Osteogenic activity in Sprague-Dawley rat calvarial osteoblasts assessed as mineralized nodule formation at 100 pM after 21 days by alizarin red-S staining based light microscopic method; format: functional, cell-based; method in brief: as §2
Rattus norvegicus [13] = assay: Antiosteoporotic activity in Sprague-Dawley rat model of OVX-induced bone loss assessed as increase in femoral bone strength by measuring stiffness at 1 mg/kg, po via gavage for 12 weeks by 3 point bending test (reference value: 122.07 +/- 12.18 N/mm); format: functional
Rattus norvegicus [14] = assay: Antiosteoporotic activity in Sprague-Dawley rat model of OVX-induced bone loss assessed as protection against microarchitectural deterioration by measuring trabecular number at 5 mg/kg, po via gavage for 12 weeks by microcomputed tomographic analysis (reference value: 0.56 +/- 0.06 /millimeter); format: functional
Method in brief: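 Adult female Sprague-Dawley rats were ovariectomized and left 12 weeks to become osteopenic. They then received 12 weeks of once-daily oral gavage (1% gum acacia vehicle) or subcutaneous estradiol, five days a week. Femurs were collected at sacrifice and scanned by micro-CT for BMD and trabecular microarchitecture. Ten rats per group; mean ± SEM.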

[15] = Antioxidant activity assessed as DPPH radical scavenging activity at 500 ug/ml after 30 mins by spectrophotometric method relative to control; format: functional; method in brief: as §1
Rattus norvegicus [16] = assay: Antiosteoporotic activity in Sprague-Dawley rat model of OVX-induced bone loss assessed as decrease in serum CTX level at 1 to 5 mg/kg, po via gavage for 12 weeks by ELISA; format: functional, organism-based
Method in brief: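 Ovariectomy model as above: 12 weeks of osteopenia, then 12 weeks of daily gavage or subcutaneous estradiol. Serum was separated at autopsy, and CTX and PINP were measured by ELISA kits.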

Calvarial osteoblast [17] = assay: Increase in BMP2 protein expression in Sprague-Dawley rat calvarial osteoblasts at 100 pM after 48 hrs by Western blot analysis; format: functional, cell-based
Method in brief: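 Rat calvarial osteoblasts at 60-70% confluence were treated 48 h. Whole-cell lysates were blotted, blocked in 5% milk, and probed with primary antibody overnight at 4 °C, then with HRP secondary and ECL detection. Densitometry was normalized to β-actin; fold change versus untreated cells, three independent experiments, mean ± SEM.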

[18] = molecular target: I-kappa-B kinase (Rattus norvegicus) (UniProt Q9QY78+G3V926+Q6TMG5); assay: Inhibition of IKK in Sprague-Dawley rat calvarial osteoblasts assessed as reduction in TNFalpha-induced NFkB nuclear translocation at 100 pM after 24 hrs by immunofluorescence assay; format: cell-based; conditions: Calvarial osteoblast
Method in brief: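 Primary rat osteoblasts on chamber slides given TNFα (10 ng·ml⁻¹) for 24 h, with or without treatment. Then 4% PFA fixation, 0.1% Triton X-100, anti-NF-κB overnight, and Cy3 anti-rabbit secondary. Fluorescence imaged at excitation 552 nm, emission 570 nm.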

[19] = Antioxidant activity assessed as SNP-induced nitric oxide free radical scavenging activity at 250 ug/ml after 150 mins by Griess reagent based method relative to control; format: functional
Method in brief: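 Serial dilutions (1000 to 1.95 µg·ml⁻¹) were mixed with sodium nitroprusside (10 mM) and incubated 150 min. An equal volume of Griess reagent was added, and absorbance was read at 546 nm. Percentage scavenging was calculated relative to the control without compound.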

Question: For `CCOC(=O)c1cc2c([nH]c3ccccc32)c(C(c2nnnn2C(C)(C)C)N2CCN(C)CC2)n1` (centres undefined), which Activity [1] is on record?
Answer: 3.7 um

Question: What about the Activity [2] of the same compound?
Answer: Dose-dependent effect

Question: And the Activity (Calvarial osteoblast [3])?
Answer: Active

Question: What about the Activity (Rattus norvegicus [4]) of the same compound?
Answer: 0.92 micrometer/day

Question: What about the Emax at 0.0001 µM [5] of the same compound?
Answer: 89%

Question: And the Activity (Calvarial osteoblast [6])?
Answer: 70%

Question: What about the Activity (Calvarial osteoblast [7]) of the same compound?
Answer: Non-Toxic

Question: What about the Activity (Rattus norvegicus [8]) of the same compound?
Answer: Active

Question: What about the Activity [9] of the same compound?
Answer: 0.13 mm2

Question: What about the Activity [10] of the same compound?
Answer: 37.8%

Question: And the Activity (Rattus norvegicus [11])?
Answer: Active

Question: What about the Activity (Calvarial osteoblast [12]) of the same compound?
Answer: Active

Question: What about the Activity (Rattus norvegicus [13]) of the same compound?
Answer: 151.3 N/mm

Question: What about the Activity (Rattus norvegicus [14]) of the same compound?
Answer: 1.38 /millimeter

Question: What about the Activity [15] of the same compound?
Answer: 43.5%

Question: What about the Activity (Rattus norvegicus [16]) of the same compound?
Answer: Active

Question: And the Activity (Calvarial osteoblast [17])?
Answer: Active

Question: And the inhibition [18]?
Answer: Active

Question: What about the Activity [19] of the same compound?
Answer: 30.7%
